This is an account of results in paper PMC9064169 (ACS chemical biology, 2021).

The subject of one data set is MN9D cells. Put plainly: Cytotoxicity / viability in MN9D cells. It counts as cell-based. Particulars: 24 h treatment.
The target of data set [1] is T1, Arg563Ala His516Ala double mutant Nurr1 LBD (Homo sapiens, UniProt P43354, H516A/R563A).
T1 sequence (P43354 360-595 H516A/R563A limits assumed): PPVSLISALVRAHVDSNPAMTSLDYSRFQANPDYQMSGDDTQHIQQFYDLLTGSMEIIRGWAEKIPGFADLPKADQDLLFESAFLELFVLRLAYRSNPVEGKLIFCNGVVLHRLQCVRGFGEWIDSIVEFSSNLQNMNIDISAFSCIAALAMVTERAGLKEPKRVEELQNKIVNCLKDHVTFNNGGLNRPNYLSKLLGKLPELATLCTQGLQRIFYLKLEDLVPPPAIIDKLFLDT
Nature of the data set: MST binding to Arg563Ala/His516Ala double mutant Nurr1 LBD.

Data set [2] deals with T2, Arg563Ala mutant Nurr1 LBD (Homo sapiens, UniProt P43354, R563A).
T2 sequence (P43354 360-595 R563A limits assumed): T1 sequence (P43354 360-595 H516A/R563A limits assumed) with A157H
Nature of the data set: MST binding to Arg563Ala mutant Nurr1 LBD.

Data set [3] concerns the target endogenous full-length Nurr1 (Mus musculus, UniProt Q06219). Put plainly: qPCR of Nurr1 target gene transcripts. It counts as cell-based. Particulars: 24 h. In outline: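 Mouse MN9D cells treated with test compound at 10 μM, or over a concentration series, for 24 h. Vehicle was DMSO. mRNA was isolated and Th and Vmat2 transcripts were measured by qPCR. Values were normalized to housekeeping gene Hprt and expressed as fold-change over DMSO-treated cells. Values are from three or more independent measurements ± SD.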

Data set [4] deals with His516Ala mutant Nurr1 LBD (Homo sapiens, UniProt P43354, H516A). Nature of the data set: MST binding to His516Ala mutant Nurr1 LBD.
Chain of His516Ala mutant Nurr1 LBD (P43354 360-595 H516A limits assumed): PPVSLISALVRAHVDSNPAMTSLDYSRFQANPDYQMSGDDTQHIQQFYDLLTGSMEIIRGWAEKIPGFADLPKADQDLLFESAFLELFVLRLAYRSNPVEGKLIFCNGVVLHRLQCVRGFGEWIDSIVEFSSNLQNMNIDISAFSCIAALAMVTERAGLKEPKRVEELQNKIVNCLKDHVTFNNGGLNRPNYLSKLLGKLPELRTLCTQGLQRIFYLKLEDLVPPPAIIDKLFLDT
The target of data set [5] is Nurr1 ligand binding domain (LBD) (Homo sapiens, UniProt P43354). Nature of the data set: Microscale thermophoresis. The method in brief:
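KD for the Nurr1 LBD measured by microscale thermophoresis, with 0.1% of the surfactant Pluronic F127 present. To exclude non-specific binding by aggregates, the assay was repeated at increasing Pluronic F127 concentrations. Values are from three or more independent measurements ± SD.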

The nature of data set [6]: Chemical stability in solution. It counts as physicochemical. Particulars: observed during data acquisition; see references 26-28.
Data set [7] deals with full-length Nurr1 (NBRE response element) (Homo sapiens, UniProt P43354). Nature of the data set: Luciferase reporter assay, full-length receptor on NBRE response element. The data set is classed as cell-based.
Chain of full-length Nurr1 (NBRE response element) (P43354 whole entry, species assumed, the tested form may be a part): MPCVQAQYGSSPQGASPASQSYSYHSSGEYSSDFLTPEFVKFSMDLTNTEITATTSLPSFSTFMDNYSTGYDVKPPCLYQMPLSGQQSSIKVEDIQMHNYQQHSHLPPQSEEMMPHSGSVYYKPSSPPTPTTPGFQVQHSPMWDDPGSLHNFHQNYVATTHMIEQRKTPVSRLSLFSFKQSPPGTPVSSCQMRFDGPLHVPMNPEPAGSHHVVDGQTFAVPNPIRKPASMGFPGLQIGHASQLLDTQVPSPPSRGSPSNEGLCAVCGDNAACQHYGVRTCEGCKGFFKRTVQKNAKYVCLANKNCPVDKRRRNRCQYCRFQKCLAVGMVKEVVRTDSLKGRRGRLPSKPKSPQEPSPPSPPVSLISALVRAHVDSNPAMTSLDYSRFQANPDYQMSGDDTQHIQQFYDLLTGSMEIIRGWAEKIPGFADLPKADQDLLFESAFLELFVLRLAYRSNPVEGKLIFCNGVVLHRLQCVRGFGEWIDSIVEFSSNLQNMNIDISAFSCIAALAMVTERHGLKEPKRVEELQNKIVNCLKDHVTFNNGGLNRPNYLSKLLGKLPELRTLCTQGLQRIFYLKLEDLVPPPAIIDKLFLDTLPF
In the next data set the target is T3, LBD of RXRα (Homo sapiens, UniProt P19793).
T3 sequence (P19793 227-458 limits assumed): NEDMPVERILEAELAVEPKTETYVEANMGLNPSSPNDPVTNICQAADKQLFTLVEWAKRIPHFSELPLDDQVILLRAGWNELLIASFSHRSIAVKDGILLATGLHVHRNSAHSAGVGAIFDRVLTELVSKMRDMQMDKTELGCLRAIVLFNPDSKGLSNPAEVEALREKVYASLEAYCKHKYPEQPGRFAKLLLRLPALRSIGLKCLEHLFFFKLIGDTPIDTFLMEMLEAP
Nature of the data set: Binding to the LBD of RXRα.

The conditions of data set [8]: cited from earlier work.
The test system of another data set is zebrafish. The settings on record: cited from earlier work.
[9] abbreviates: MN9D cells, 10 μM, normalized to Hprt.

Substitutions are numbered along the chain they refer to. Entries after “also recorded” stand apart in the source; their conditions may differ. Like-named read-outs stand apart in the source and are kept apart here.

Chain of Nurr1 ligand binding domain (LBD) (P43354 360-595 limits assumed): as the sequence (P43354 360-595 H516A limits assumed) above, with A157H counted along it
Chain of endogenous full-length Nurr1 (Q06219 whole entry): as the sequence (P43354 whole entry, species assumed, the tested form may be a part) above, with T131S, G134S, E354D counted along it

Take `Brc1ccc2[nH]ccc2c1` [5-bromoindole]: the “Cytotoxicity in MN9D cells” value with MN9D cells is given as “somewhat toxic to cells under certain conditions (≥10 μM, 24 h)”. Besides, in data set [1], the “Binding to Arg563Ala/His516Ala double mutant relative to wildtype” value is reported as “eliminated”. Moreover, in data set [2], the “Binding to Arg563Ala mutant relative to wildtype” value is reported as “eliminated”. Moreover, in data set [3] (setting [9]), the “Th expression, fold-change relative to vehicle (DMSO)” value worked out at 2.2 fold and the “Vmat2 expression, fold-change relative to vehicle (DMSO)” value was 2.5 fold. The “Binding affinity for His516Ala mutant relative to wildtype” value in data set [4] is “statistically unchanged”.

As for `Clc1ccc2[nH]ccc2c1` [5-chloroindole], the “Effect of increasing surfactant concentration on affinity for the Nurr1 LBD” value in [5] (MST binding assay) is on record as “only has a minor effect”. The “Affinity for the Nurr1 LBD compared with reference ligands” value in data set [5] (in vitro and in luciferase reporter assays) is “comparable to DHI and amodiaquine”. For the same compound, in [6], the “Chemical stability in solution” value is given as “stable”. For the same compound, the “Cytotoxicity in MN9D cells” value with MN9D cells is “non-cytotoxic; also recorded: not cytotoxic”. Further, in data set [1], the “Improvement of affinity relative to wildtype, double mutant” value is listed as ~ 2 fold. Also, the “Activity of Nurr1 in luciferase reporter assay (full-length receptor, NBRE)” value in [7] is given as “stimulates the activity of Nurr1”. In [2], the “Improvement of affinity relative to wildtype, Arg563Ala mutant” value was ~ 2 fold. In addition, the “Saturable binding to the LBD of RXRα” value on LBD of RXRα was “does not exhibit saturable binding”. Also, the “Vmat2 expression, fold-change relative to vehicle (DMSO)” value in data set [3] (setting [9]) is given as 2.4 fold. The “Potency in MN9D cells compared with reference ligands” value in [3] (Th and Vmat2 expression) is “superior to that of DHI and amodiaquine”. Moreover, the “Improvement of affinity relative to wildtype, His516Ala mutant” value in data set [4] is on record as ~ 2 fold.

With `Nc1ccc2cc[nH]c2c1` [6-aminoindole], in data set [6], the “Chemical stability in solution” value was “autooxidation and polymerization in solution”. Moreover, the “Cytotoxicity in MN9D cells” value with MN9D cells was “significant cytotoxicity”.

As to `Oc1ccc2cc[nH]c2c1` [6-hydroxyindole], the “Chemical stability in solution” value in data set [6] was “autooxidation and polymerization in solution”. In addition, the “Cytotoxicity in MN9D cells” value in the data set with MN9D cells was “significant cytotoxicity”.

On to `Oc1cc2cc[nH]c2cc1O` [DHI, 5,6-dihydroxyindole], for which the “Chemical stability in solution” value in [8] is “readily auto-oxidizes and polymerizes”. The “Expression of th and vmat2 in zebrafish” value in the data set with zebrafish is “stimulates the expression of th and vmat2”.

For orientation: Kd means the free concentration of one partner at which half of the binding sites on the other are occupied at equilibrium, for simple one-to-one binding. A lower Kd goes with a tighter complex. In data set [5], `CCN(CC)Cc1cc(Nc2ccnc3cc(Cl)ccc23)ccc1O` [amodiaquine, reference compound] yielded a dissociation constant Kd of 8 ± 1.5 µM.
